{
  "source": "ChEMBL document CHEMBL1131233",
  "about": "“Synthesis and structure-activity relationships of bafilomycin A1 derivatives as inhibitors of vacuolar H+-ATPase” (J Med Chem, 1998)",
  "data": [
    {"target": "V-type proton ATPase subunit B, brain isoform (Bos taurus) (UniProt P31408)", "sequence (P31408 whole entry, canonical isoform)": "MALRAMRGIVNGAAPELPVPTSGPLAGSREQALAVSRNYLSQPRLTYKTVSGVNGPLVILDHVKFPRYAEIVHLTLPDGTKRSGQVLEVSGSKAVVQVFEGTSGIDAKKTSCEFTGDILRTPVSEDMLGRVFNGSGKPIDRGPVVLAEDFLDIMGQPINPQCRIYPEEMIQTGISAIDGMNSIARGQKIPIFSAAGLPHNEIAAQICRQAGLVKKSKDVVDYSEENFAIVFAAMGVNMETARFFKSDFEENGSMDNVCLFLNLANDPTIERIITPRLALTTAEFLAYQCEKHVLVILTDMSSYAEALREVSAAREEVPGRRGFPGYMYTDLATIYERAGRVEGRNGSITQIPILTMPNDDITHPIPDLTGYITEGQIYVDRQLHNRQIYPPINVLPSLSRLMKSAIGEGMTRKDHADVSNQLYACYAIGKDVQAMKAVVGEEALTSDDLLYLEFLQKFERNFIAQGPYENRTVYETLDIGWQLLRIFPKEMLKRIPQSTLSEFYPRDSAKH", "assay": "Inhibition of V-ATPase-driven proton transport in membrane vesicles derived from bovine chromaffin granules (bCG); Potency ratio expressed as IC50 of compound/IC50 of baf A1", "outline": "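Proton transport in bovine chromaffin granule inside-out vesicles, read by acridine orange (5 μM) fluorescence quench with 1 mM Na₂ATP, pH 7.4. IC50 from ≥3 duplicated doses by four-parameter logistic fit. Each IC50 is divided by the bafilomycin A₁ IC50 from the same experiment, to correct for membrane batch and protein level.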", "values": [
      {"smiles": "CO/C1=C\\C(C)=C\\[C@@H](C)[C@@H](O)[C@@H](C)C/C(C)=C/C=C/[C@H](OC)[C@@H]([C@@H](C)[C@@H](O)[C@H](C)[C@@]2(OC)C[C@@H](O)[C@H](C)[C@@H](C(C)C)O2)OC1=O", "Potency ratio": 1.4},
      {"smiles": "CCCO[C@@H]1C[C@](OC)([C@@H](C)[C@H](O)[C@H](C)[C@H]2OC(=O)/C(OC)=C/C(C)=C/[C@@H](C)[C@@H](O)[C@@H](C)C/C(C)=C/C=C/[C@@H]2OC)O[C@H](C(C)C)[C@H]1C", "Potency ratio": 5},
      {"smiles": "C/C=C/CC(O)[C@@H](C)[C@H](O)[C@H](C)[C@H]1OC(=O)/C(OC)=C/C(C)=C/[C@@H](C)[C@@H](O)[C@@H](C)C/C(C)=C/C=C/[C@@H]1OC", "note": "(some centres not stated)", "Potency ratio": 2.6},
      {"smiles": "CO/C1=C\\C(C)=C\\C(C)C(=O)[C@@H](C)C/C(C)=C/C=C/C(OC)[C@@H]([C@@H](C)C(=O)[C@H](C)C2=CC(=O)[C@H](C)[C@@H](C(C)C)O2)OC1=O", "note": "(some centres not stated)", "Potency ratio": 3050},
      {"smiles": "CO/C1=C\\C(C)=C\\[C@@H](C)[C@@H](O)[C@@H](C)C/C(C)=C/C=C/[C@H](OC)[C@@H]([C@@H](C)[C@@H](O)[C@H](C)[C@@]2(O)C[C@@H](OC)[C@H](C)[C@@H](C(C)C)O2)OC1=O", "Potency ratio": 1.2},
      {"smiles": "CO/C1=C\\C(C)=C\\[C@@H](C)[C@@H](O)[C@@H](C)C/C(C)=C/C=C/[C@H](OC)[C@@H]([C@@H](C)[C@@H](O)[C@H](C)C(O)C[C@H](O)[C@H](C)C(O)C(C)C)OC1=O", "note": "(some centres not stated)", "Potency ratio": 8.2},
      {"smiles": "COC(=O)/C(=C/C(C)=C/[C@@H](C)[C@@H](O)[C@@H](C)C/C(C)=C/C=C/[C@H](OC)[C@H](O)[C@@H](C)[C@@H](O)[C@H](C)[C@@]1(O)C[C@@H](O)[C@H](C)[C@@H](C(C)C)O1)OC", "Potency ratio": 330},
      {"smiles": "CCO[C@@H]1C[C@](O)([C@@H](C)[C@H](O)[C@H](C)[C@H]2OC(=O)/C(OC)=C/C(C)=C/[C@@H](C)[C@@H](O)[C@@H](C)C/C(C)=C/C=C/[C@@H]2OC)O[C@H](C(C)C)[C@H]1C", "Potency ratio": 1.2},
      {"smiles": "C/C=C/CC(=O)[C@@H](C)[C@H](O)[C@H](C)[C@H]1OC(=O)/C(OC)=C/C(C)=C/[C@@H](C)[C@@H](O)[C@@H](C)C/C(C)=C/C=C/[C@@H]1OC", "Potency ratio": 21},
      {"smiles": "CO/C1=C\\C(C)=C\\[C@@H](C)[C@@H](O)[C@@H](C)C/C(C)=C/C=C/[C@H](OC)[C@@H]([C@@H](C)[C@@H](O)[C@H](C)[C@@]2(O)CC(=O)[C@H](C)[C@@H](C(C)C)O2)OC1=O", "Potency ratio": 2.2},
      {"smiles": "CO/C1=C\\C(C)=C\\[C@@H](C)C(=O)[C@@H](C)C/C(C)=C/C=C/[C@H](OC)[C@@H]([C@@H](C)[C@@H](O)[C@H](C)[C@@]2(O)CC(=O)[C@H](C)[C@@H](C(C)C)O2)OC1=O", "Potency ratio": 112},
      {"smiles": "COC1/C=C(\\C)C[C@@H](C)[C@@H](O)[C@@H](C)CC(C)/C=C/CC(OC)[C@@H]([C@@H](C)[C@@H](O)[C@H](C)[C@@]2(O)C[C@@H](O)[C@H](C)[C@@H](C(C)C)O2)OC1=O", "note": "(some centres not stated)", "Potency ratio": 2110},
      {"smiles": "CO/C1=C\\C(C)=C\\[C@@H](C)[C@@H](O)[C@@H](C)C/C(C)=C/C=C/[C@H](OC)[C@@H]([C@@H](C)[C@@H](O)[C@H](C)[C@@]2(O)C[C@@H](N3CCCCC3)[C@H](C)[C@@H](C(C)C)O2)OC1=O", "Potency ratio": 6.7},
      {"smiles": "CO/C1=C\\C(C)=C\\[C@@H](C)[C@@H](O)[C@@H](C)C/C(C)=C/C=C/[C@H](OC)[C@@H]([C@@H](C)[C@@H](O)[C@H](C)[C@@]2(O)C[C@@H](NC3CCCCC3)[C@H](C)[C@@H](C(C)C)O2)OC1=O", "Potency ratio": 9.2},
      {"smiles": "CO/C1=C\\C(C)=C\\[C@@H](C)[C@@H](O)[C@@H](C)C/C(C)=C/C=C/[C@H](OC)[C@@H]([C@@H](C)[C@@H](O)[C@H](C)[C@@]2(O)C[C@@H](O)[C@H](C)[C@@H](C(C)C)O2)OC1=O", "Potency ratio": 1},
      {"smiles": "CO/C1=C\\C(C)=C\\[C@@H](C)[C@@H](O)[C@@H](C)C/C(C)=C/C=C/[C@H](OC)[C@@H]([C@@H](C)[C@@H](O)[C@H](C)C(=O)/C=C/[C@H](C)C(O)C(C)C)OC1=O", "note": "(some centres not stated)", "Potency ratio": 15},
      {"smiles": "CO/C1=C\\C(C)=C\\[C@@H](C)C(=O)[C@@H](C)C/C(C)=C/C=C/[C@H](OC)[C@@H]([C@@H](C)[C@@H](O)[C@H](C)[C@@]2(O)C[C@@H](O)[C@H](C)[C@@H](C(C)C)O2)OC1=O", "Potency ratio": 32}
    ]}
  ]
}
